The source made the active and inactive calls. No cut-off for these calls is given here.
How the values were obtained:
[1] = tested on: L02; experiment: Cytotoxicity against human L02 cells assessed as inhibition of cell viability at 0.625 to 40 uM measured after 72 hrs by MTT assay; type: cell-based; conditions: l02, 72 h, dose 0.625-40 µM
Summary of the method: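 Cells were grown at 37 °C, 5% CO2, in medium with 10% FBS, and seeded at 2–4×10^3 cells/well. Compound was added 24 h after plating and left for 72 h. MTT (5 mg/mL stock) was then added for 2–4 h at 37 °C, formazan was dissolved in DMSO, and absorbance read at 570 nm. Values are means of at least three independent experiments.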

[2] = tested on: HCT-15; experiment: Antiproliferative activity against human HCT-15 cells assessed as inhibition of cell viability measured after 72 hrs by MTT assay; type: functional, cell-based; conditions: HCT-15, 72 h
Summary of the method: (§1)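 Cells kept at 37 °C, 5% CO₂ in RPMI 1640, L-15 or DMEM with 10% FBS and 1% penicillin-streptomycin. Plated at 2-4 × 10³ cells/well and dosed 24 h after plating. After 72 h exposure, MTT added for 2-4 h at 37 °C. Formazan dissolved in DMSO, absorbance read at 570 nm. IC50 is the mean of at least three independent experiments.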

[3] = tested on: HCT-116; experiment: Antiproliferative activity against human HCT-116 cells assessed as inhibition of cell viability measured after 72 hrs by MTT assay; type: functional, cell-based; conditions: HCT-116, 72 h; summary of the method: as §1
[4] = tested on: DLD-1; experiment: Antiproliferative activity against human DLD-1 cells assessed as inhibition of cell viability measured after 72 hrs by MTT assay; type: functional, cell-based; conditions: DLD-1, 72 h; summary of the method: as §1
[5] = tested on: SW-620; experiment: Antiproliferative activity against human SW-620 cells assessed as inhibition of cell viability measured after 72 hrs by MTT assay; type: functional, cell-based; conditions: SW-620, 72 h; summary of the method: as §1
[6] = Toxicity in Balb/c mouse xenografted with human HT-29 cells assessed as reduction in body weight at 30 mg/kg, po administered via gavage measured after 10 days; type: organism-based; conditions: in vivo, 240 h, time 10 day
Summary of the method: (§2)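 Female BALB/c nude mice, 6–7 weeks old, injected subcutaneously with 8×10^6 HT29 cells. At about 100 mm³ average tumour volume, mice were randomised into groups (n=5). Dosing was daily oral gavage for 30 days in 10% DMSO/1% Tween-80/saline, with a vehicle group. Tumour size (calipers; 0.5 × shortest diameter² × longest diameter) and body weight were recorded every two days.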

[7] = tested on: HT-29; experiment: Antitumour activity against human HT-29 cells xenografted in Balb/c mouse assessed as inhibition of tumour growth at 30 mg/kg, po administered via gavage for 30 days and measured every 2 days by vernier caliper analysis; type: functional, organism-based; conditions: time 30.0 day; summary of the method: as §2
[8] = tested on: HT-29; experiment: Antiproliferative activity against human HT-29 cells assessed as inhibition of cell viability measured after 72 hrs by MTT assay; type: functional, cell-based; conditions: HT-29, 72 h; summary of the method: as §1

SMILES: O=c1[nH]cc(F)c(=O)[nH]1 [FLUOROURACIL]
- Activity [1]: Toxic
- IC50 [2]: 10.9 µM
- IC50 [3]: 12.3 µM
- IC50 [4]: 11.4 µM
- IC50 [5]: 15.3 µM
- Activity [6]: Toxic
- Activity [7]: Active
- IC50 [8]: 13.4 µM
